Only some compounds are listed: those with a hit (about 1.5% of all), similar ones and a draw of the others.
NR2E3 ag-1 = human photoreceptor-specific nuclear receptor agonism. Q9Y5X4. 0.35% of 360,000 active. AID 602229. inhibition of corepressor binding, % at 3.98 µM. CHO-S Gal4-NCOR/VP16-NR2E3 two-hybrid, luciferase;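 active = inhibition above the mean of all tested compounds plus 3 SD, cut at about 70% in these data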;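 note: higher means lower luciferase signal from less NR2E3 corepressor binding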
NR1D1 modulator = modulates human Rev-erb alpha binding to DNA | activity, % at 10 µM | P20393 | AID 1259318 | 0.79% of 370,000 active | Rev-erbα–FITC-DNA binding, fluorescence polarization, 90 min;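 active = activity above about 14%, limit read from the data; passing the limit was not always enough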
Target sequence (P20393 whole entry, looked up): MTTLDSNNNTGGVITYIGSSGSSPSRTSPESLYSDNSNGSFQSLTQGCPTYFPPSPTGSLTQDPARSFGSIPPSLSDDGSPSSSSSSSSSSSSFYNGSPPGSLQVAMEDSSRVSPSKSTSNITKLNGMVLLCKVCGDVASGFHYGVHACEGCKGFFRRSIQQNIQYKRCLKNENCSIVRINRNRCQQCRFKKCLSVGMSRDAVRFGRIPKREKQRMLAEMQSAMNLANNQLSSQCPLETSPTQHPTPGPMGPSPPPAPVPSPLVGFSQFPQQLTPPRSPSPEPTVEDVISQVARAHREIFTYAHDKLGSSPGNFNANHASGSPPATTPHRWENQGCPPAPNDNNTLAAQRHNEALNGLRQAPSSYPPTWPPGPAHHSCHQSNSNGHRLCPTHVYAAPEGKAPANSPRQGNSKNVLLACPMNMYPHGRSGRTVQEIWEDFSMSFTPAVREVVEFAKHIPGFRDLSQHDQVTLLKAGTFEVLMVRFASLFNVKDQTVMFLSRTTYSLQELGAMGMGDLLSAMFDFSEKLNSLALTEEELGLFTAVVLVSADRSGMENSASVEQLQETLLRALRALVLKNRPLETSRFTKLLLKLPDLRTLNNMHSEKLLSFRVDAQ
NR2E3 ag-2 = agonists of human nuclear receptor NR2E3. GST-NR2E3/biotin-RetCOR TR-FRET, 1536-well. inhibition of corepressor binding, % at 4.78 µM. 0.12% of 320,000 active. AID 2300;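 active = percent inhibition above the cutoff of mean plus 3 SD of all tested compounds, set per screening campaign, cut at about 20% in these data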
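System: GST-tagged NR2E3 plus biotinylated RetCOR corepressor; Buffer or medium: pH 7.5 Tris-based buffer; Probe or stimulus: RetCOR corepressor, biotinylated, 7 nM; Doses: compound at 4.8 µM, single dose; Schedule: 5 h incubation at 4 °C; Technique: time-resolved FRET; Evaluation: percent inhibition of TR-FRET ratio; Replication: one well per compound, singlicate testing.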
PG9 Ab binder = binds the HIV-1 gp120 antibody PG9; inhibition, % at 6.7 µM; TR-FRET gp120-PG9 antibody binding; 0.43% of 360,000 active; in the data active = inhibition above about 8.5%
NR2E3 ag confirm = confirmation of human NR2E3 agonists; CHO-S mammalian two-hybrid NR2E3-NCOR, luciferase luminescence; shares compounds with NR2E3 ag-1; 51% of 2,300 active; inhibition, % at 3.98 µM;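 active = average inhibition above a cutoff equal to the mean inhibition of all tested compounds plus one SD, cut at about 70% in these data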
VP16 counter = counter-screen for NR2E3 agonists: GAL4-VP16 reporter inhibitors; shares compounds with NR2E3 ag-1; CHO-S GAL4-VP16 luciferase reporter, luminescence; inhibition, % at 3.98 µM; 29% of 2,300 active; AID 624379;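 active = mean inhibition above a cutoff equal to the average over all tested compounds plus one standard deviation, cut at about 70% in these data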;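 note: luciferase from a UAS reporter driven by GAL4-VP16 transactivation; higher means less reporter light so more repression of VP16 activity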
Of the large screens only hits and unclear results are named; the others gave an inactive call (follow-up assays come after a bar, where shown).

COc1ccc(C(=O)C2(C(=O)Nc3cc(C)cc(C)c3)CC(c3ccccc3C(F)(F)F)=NO2)cc1 (stereo not given)	none (no result: NR2E3 ag-1, NR2E3 ag-2, PG9 Ab binder)
Cc1sc(NC(=O)Cc2ccc3c(c2)OCO3)nc1-c1ccc2c(c1)CCN2C(=O)c1ccc(F)cc1	none
COc1cccc(/C=N/Nc2ccc([N+](=O)[O-])cn2)c1O	NR2E3 ag-1 103 | NR2E3 ag confirm 99 | VP16 counter 93
Cc1ccc(-n2c(SCC(=O)Nc3cccc4ccccc34)nnc2-c2cnccn2)cc1	none (no result: NR2E3 ag-1, NR2E3 ag-2, PG9 Ab binder)
CCCCCn1nnnc1C1(C)CCCCC(=O)N1Cc1ccco1 (stereo not given)	none (no result: NR2E3 ag-1, NR2E3 ag-2, PG9 Ab binder)
COC(=O)C1=C(C)N(CC(C)C)C(=S)NC1c1ccc(-c2ccccc2)cc1 (stereo not given)	none (no result: NR2E3 ag-1, NR2E3 ag-2)
c1ccc(Cn2ccc3ccc(-c4ccc5ccn(Cc6cccc(-c7cccs7)c6)c5c4)cc32)cc1	none (no result: NR2E3 ag-1, NR2E3 ag-2, PG9 Ab binder)
COc1ccc(CNC(=O)c2ccc(Cl)c(S(=O)(=O)N3CCOCC3)c2)cc1OC	none (no result: NR1D1 modulator, PG9 Ab binder) | NR2E3 ag confirm inactive | VP16 counter inactive
O=C1CC(c2ccc3c(c2)OCO3)N=C2N(Cc3ccc4c(c3)OCO4)C/C(=C/c3ccccc3)N12 (stereo not given)	none (no result: NR2E3 ag-1, NR2E3 ag-2, PG9 Ab binder)
COC(=O)C1=C(C)NC(C)=C(C(=O)OC)C1C(=O)OCc1nc2cc(C(=O)OC)ccc2c(=O)[nH]1	none
CC1CCCC/C1=N\NC(=S)NCCc1ccccc1 (stereo not given)	none | NR2E3 ag confirm inactive | VP16 counter inactive
Cc1ccc(-n2c(SCC(=O)Nc3ccccc3-c3ccccc3)nnc2-c2cccs2)cc1	none (no result: NR2E3 ag-1, NR2E3 ag-2, PG9 Ab binder)
CC(CCCC(C)(C)O)NC(=O)c1cc(COc2ccc3ncccc3c2)on1 (stereo not given)	none | NR2E3 ag confirm 88 | VP16 counter 75
O=C(Nc1ccc(-c2nc3ncccc3o2)cc1)c1ccco1	none
Cc1nc2ccccc2c2c1CC(C(C)(Cl)Br)O2 (stereo not given)	none | NR2E3 ag confirm 78 | VP16 counter inactive
O=C1NC(=O)C(=Cc2ccc(Cl)cc2Cl)S1	none (no result: NR2E3 ag-2) | NR2E3 ag confirm 91 | VP16 counter inactive
Cc1nn(Cc2cccc(F)c2)c(C)c1NC(=O)c1ccc(COc2ccccc2Cl)cc1	NR2E3 ag-1 79 | NR2E3 ag confirm 94 | VP16 counter inactive
N#Cc1cc2c(nc1SCC(=O)N1CCOCC1)CCCCC2	NR2E3 ag-1 73 | NR2E3 ag confirm inactive | VP16 counter inactive
CCOC(=O)c1cc(C)nc(SC)c1C#N	none
CCOC(=O)Cn1cc(CN2C(C(=O)OC)CN(Cc3ccc(Cl)cc3)CCS2(=O)=O)nn1 (stereo not given)	none (no result: NR2E3 ag-1, NR2E3 ag-2, PG9 Ab binder)
CCC1(CC)C(=O)C(C)(C)C(=O)OC1c1ccccn1 (stereo not given)	NR2E3 ag-1 92 | NR2E3 ag confirm inactive | VP16 counter inactive
O=C1c2cccc3c(N4CCCCC4)ccc(c23)C(=O)N1c1ccccn1	none
CC(=O)c1cn(CCOc2ccccc2C)c2ccccc12	NR2E3 ag-1 70 | NR2E3 ag confirm 94 | VP16 counter 79
O=C(NCc1cccc(Cl)c1)c1cc(COc2ccc3ncccc3c2)on1	NR2E3 ag-1 76 | NR2E3 ag confirm 95 | VP16 counter 79
COC(=O)c1cc2c(=O)c3ccccc3oc2nc1C	none (no result: NR2E3 ag-2)
O=C(OC12CCCN(C1)/C(=C/c1cccc(Cl)c1)C2)c1ccc(Cl)cc1 (stereo not given)	none (no result: NR2E3 ag-1, NR2E3 ag-2, PG9 Ab binder)
CCOc1cccc(/C=N/NC(=S)Nc2ccccc2[N+](=O)[O-])c1O	NR2E3 ag-1 83 | NR2E3 ag confirm inactive | VP16 counter inactive
CN(C)c1nc(=NCc2cccs2)ss1	NR2E3 ag-1 97 (no result: NR2E3 ag-2) | NR2E3 ag confirm inactive | VP16 counter inactive
Clc1ccc(CSc2nnc(Cn3cnc4ccccc43)o2)cc1	none | NR2E3 ag confirm 80 | VP16 counter inactive
CN1C(=O)c2cc(NC(=O)c3ccc(F)cc3)ccc2OC[C@H]2O[C@H](CC(=O)NC3CCC3)CC[C@H]21	none (no result: NR2E3 ag-1, NR2E3 ag-2, PG9 Ab binder)
C=CC[n+]1c(/C=C2\C=Cc3cc(C)ccc3N2CC)ccc2ccccc21	NR2E3 ag-1 90 | NR2E3 ag confirm 98 | VP16 counter 91
CCN1C(=O)/C(=C/C=C2\C=CN(CC)c3ccccc32)SC1=S	none

Assay outcomes (PubChem)
